Experiments:
human macrophages [1] = assay: Macrophage phagocytosis of serum-treated zymosan; type: cell-based; conditions: human MΦ; for phagocytosis of STZ, dose response: 0.1pM-10 nM, 15 min preincubation; for increase of phagocytosis of STZ above vehicle: 10 pM
In short: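 GM-CSF-differentiated human macrophages were plated at 50,000 cells/well in PBS++ and used 24 h later. Compounds (0.1 pM–10 nM) were added for 15 min at 37 °C, pH 7.45. FITC-labelled serum-treated zymosan was then added at 10:1 for 40 min at 37 °C. Extracellular signal was quenched with trypan blue and fluorescence read at Ex 493/Em 535 nm. Results are % above vehicle, triplicates from 3–4 donors, with curve fitting.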

DRV1/GPR32 [2] = target: T1, DRV1/GPR32 (Homo sapiens, UniProt O75388); assay: GPR32 PathHunter β-Arrestin Assay; type: cell-based
In short: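 CHO-K1 PathHunter GPR32 cells were grown with geneticin 800 μg/mL and hygromycin B 300 μg/mL, then seeded at 2,500 cells/well in 1536-well plates overnight. Compounds in DMSO were tested at 11 points (1:3, 57 μM–1 nM) for 90 min at 37 °C, then detection reagent was added for 1 h and luminescence read. DMSO (0.57%) set 0%; a 2-fold signal increase set 100%. Two experiments in triplicate.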

DRV1/GPR32 [3] = target: T1, DRV1/GPR32; assay: GPR32 cAMP HTRF signaling assay; type: cell-based; conditions: for effect on forskolin-stimulated cAMP: forskolin 8 μM
In short: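 CHO-K1 PathHunter GPR32 cells were seeded at 1,800 cells/well for 20 h, then stimulated with forskolin (8 μM final) plus Ro 20-1724 (100 μM final). Compounds were added as 1:3 dilutions (57 μM–1 nM final) for 30 min at 37 °C. cAMP was read by HTRF as the 665/615 nm ratio ×10,000. Forskolin alone set 0%; DMSO (0.57%) set −100%. Two experiments in triplicate.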

recombinant human DRV1 = recombinant human DRV1 (Homo sapiens, UniProt O75388); assay: Electrical cell substrate impedance sensing; type: cell-based; conditions: for direction of impedance change: CHO cells expressing DRV1, concentration not stated
In short: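 GPR32- or mock-transfected CHO cells were seeded at 0.1×10^6 per well of an 8-well ECIS electrode array. Test compounds were added in serum-free medium at 100 nM–10 μM. Impedance across the monolayer was recorded every 4 s for 10 min at 37 °C. Tracings are representative of 3 independent experiments.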

human macrophages [4] = assay: CD163; type: cell-based; conditions: 10 nM, 24h; significant only for RvD1
[5] = system: mock-transfected macrophages; assay: Real-time phagocytosis of live E. coli, mock-transfected macrophages; type: cell-based, human; conditions: 10 nM
In short: (§1)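 Macrophages were transfected with a human GPR32 expression vector or a mock vector (5 μg) using Jet-PEI. Cells were re-plated on chamber slides 48 h later and imaged 24 h after that in a stage-top incubator. Compound (10 nM) was given for 15 min at 37 °C, then BacLight Green-labelled E. coli at 50:1. Fluorescence was imaged every 10 min for 60 min, 4 fields/well at 40X. Results are % above vehicle from 3 donors.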

[6] = system: DRV1-transfected macrophages; assay: Real-time phagocytosis of live E. coli, macrophages overexpressing DRV1/GPR32; type: cell-based, human; conditions: 10 nM
In short: as §1

CHO-WT cells = assay: ECIS in wild-type CHO cells; type: cell-based, Chinese hamster; conditions: 1μM
[7] = hGPR32/DRV1-transfected, 10 min

T1 sequence (O75388 whole entry): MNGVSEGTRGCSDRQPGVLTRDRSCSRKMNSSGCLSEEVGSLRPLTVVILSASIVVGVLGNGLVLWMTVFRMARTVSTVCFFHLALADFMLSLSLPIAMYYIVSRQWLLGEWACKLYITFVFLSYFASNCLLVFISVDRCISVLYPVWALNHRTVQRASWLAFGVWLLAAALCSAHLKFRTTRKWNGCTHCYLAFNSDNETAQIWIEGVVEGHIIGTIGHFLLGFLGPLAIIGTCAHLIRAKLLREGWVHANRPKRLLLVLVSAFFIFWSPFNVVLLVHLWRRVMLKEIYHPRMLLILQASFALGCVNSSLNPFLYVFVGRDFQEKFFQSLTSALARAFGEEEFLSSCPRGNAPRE
Chain of recombinant human DRV1 (O75388 whole entry): as above

Compound | EC50 (DRV1/GPR32 [2]) | EC50 (DRV1/GPR32 [3]) | direction of impedance change (recombinant human DRV1) | impedance change (recombinant human DRV1; CHO-hDRV1, 100 nM) | phagocytosis of STZ (human macrophages [1]; 0.1–10 nM) | effect on forskolin-stimulated cAMP (DRV1/GPR32 [3]) | impedance change (recombinant human DRV1; CHO-DRV1, 100 nM-10 μM) | phagocytosis of STZ, dose response (human macrophages [1]) | increase of phagocytosis of STZ above vehicle (human macrophages [1]) | increase of CD163 levels compared to vehicle (human macrophages [4]) | increase of phagocytosis of E. coli above vehicle control ([5]; 10 min) | increase of phagocytosis of E. coli above vehicle control [6, 7] | increase of phagocytosis of E. coli above vehicle control ([5]; 20–30 min) | increase of phagocytosis of E. coli above vehicle control ([6]; DRV1-transfected, 20–30 min) | β-arrestin signal increase above basal cell activity (DRV1/GPR32 [2]; GPR32 β-arrestin cells, 11 concentrations 57 μM to 1 nM) | impedance change (recombinant human DRV1; CHO-DRV1 cells, 1μM) | impedance change (CHO-WT cells) | β-arrestin activity (DRV1/GPR32 [2]; dose response)
NCCc1c[nH]c2ccc(O)cc12 [5-HT] | – | – | – | – | did not significantly increase phagocytosis | – | – | – | – | – | – | – | – | – | – | – | – | –
COc1ccccc1N1CCN(CCN(C(=O)c2ccc(F)cc2)c2ccccn2)CC1 [pMPPF, 4-Fluoro-N-{2-[4-(2-methoxyphenyl)-1-piperazinyl]ethyl}-N-(2-pyridinyl)benzamide, reference compound] | 1160 nM | – | increased impedance | – | – | dose-dependently reduced forskolin-stimulated cAMP release | – | enhanced phagocytosis in a dose-dependent manner | ~ 60% | 13.7% | – | – | – | > 50% | ~ 30% | increased | did not give significant impedance changes | –
COc1ccccc1N1CCN(CCN(C(=O)c2ccc(I)cc2)c2ccccn2)CC1 [pMPPI, 4-iodo-N-{2-[4-(2-methoxyphenyl)-1-piperazinyl]ethyl}-N-(2-pyridinyl)benzamide, reference compound] | – | 2500 nM | reduced impedance | – | – | increased forskolin-stimulated cAMP release | – | enhanced phagocytosis in a dose-dependent manner | significantly less potent than pMPPF | 20.0% | – | – | – | – | – | reduced impedance | did not give significant impedance changes | not β-arrestin activities

The next lines start with results.

EC50 (DRV1/GPR32 [2]) | EC50 (DRV1/GPR32 [3]) | direction of impedance change (recombinant human DRV1) | impedance change (recombinant human DRV1; CHO-hDRV1, 100 nM) | Compound | phagocytosis of STZ (human macrophages [1]; 0.1–10 nM) | effect on forskolin-stimulated cAMP (DRV1/GPR32 [3]) | impedance change (recombinant human DRV1; CHO-DRV1, 100 nM-10 μM) | phagocytosis of STZ, dose response (human macrophages [1]) | increase of phagocytosis of STZ above vehicle (human macrophages [1]) | increase of CD163 levels compared to vehicle (human macrophages [4]) | increase of phagocytosis of E. coli above vehicle control ([5]; 10 min) | increase of phagocytosis of E. coli above vehicle control [6, 7] | increase of phagocytosis of E. coli above vehicle control ([5]; 20–30 min) | increase of phagocytosis of E. coli above vehicle control ([6]; DRV1-transfected, 20–30 min) | β-arrestin signal increase above basal cell activity (DRV1/GPR32 [2]; GPR32 β-arrestin cells, 11 concentrations 57 μM to 1 nM) | impedance change (recombinant human DRV1; CHO-DRV1 cells, 1μM) | impedance change (CHO-WT cells) | β-arrestin activity (DRV1/GPR32 [2]; dose response)
930 nM | 380 nM | increased impedance | – | COc1cccc(C(=O)Nc2nnc(S(=O)(=O)N3CCOCC3)s2)c1 [C1A, 3-methoxy-N-(5-morpholin-4-ylsulfonyl-1,3,4-thiadiazol-2-yl)benzamide] | – | dose-dependently reduced forskolin-stimulated cAMP release | dose-dependently elicited rapid changes in impedance | enhanced phagocytosis in a dose-dependent manner | 35–40% | 4.7% | ~ 15% | > 70% | – | – | – | – | – | –
3790 nM | 320 nM | increased impedance | – | O=C(Nc1nnc(S(=O)(=O)N2CCOCC2)s1)c1cccc(Br)c1 [C1B, 3-bromo-N-(5-morpholin-4-ylsulfonyl-1,3,4-thiadiazol-2-yl)benzamide] | – | dose-dependently reduced forskolin-stimulated cAMP release | dose-dependently elicited rapid changes in impedance | – | – | – | – | – | – | – | – | – | – | –
370 nM | 50 nM | increased impedance | – | Cc1c(-c2cccc(NC(=O)c3ccc(F)c(F)c3)c2)nc2ncccn12 [C2A, 3,4-difluoro-N-[3-(3-methylimidazo[1,2-a]pyrimidin-2-yl)phenyl]benzamide] | – | dose-dependently reduced forskolin-stimulated cAMP release | dose-dependently elicited rapid changes in impedance | enhanced phagocytosis in a dose-dependent manner | 35–40% | 13.3% | – | > 40% | – | – | – | – | – | –
1170 nM | 190 nM | increased impedance | – | COc1cccc(C(=O)Nc2cccc(-c3nc4ncccn4c3C)c2)c1 [C2B, 3-methoxy-N-[3-(3-methylimidazo[1,2-a]pyrimidin-2-yl)phenyl]benzamide] | – | dose-dependently reduced forskolin-stimulated cAMP release | dose-dependently elicited rapid changes in impedance | – | – | – | – | – | – | – | – | – | – | –
– | – | reduced impedance | time-dependently reduced impedance | CC/C=C\C[C@H](O)/C=C/C=C\C=C\C=C\[C@@H](O)[C@@H](O)C/C=C\CCC(=O)O [RvD1, 7S,8R,17S-trihydroxy-4Z,9E,11E,13Z,15E,19Z-docosahexaenoic acid, reference compound] | – | – | – | dose-dependently increased phagocytosis | ~ 60% | 25.7% | – | – | 30–40% | > 100% | – | – | – | –
